The target of assay [1] is T1, Nociceptin receptor (Homo sapiens, UniProt P41146). The experiment in a line: Agonist activity at NOP (unknown origin) […] assessed as induction of beta-arrestin2 activation incubated for 15 mins by BRET assay. Format: cell-based, HEK293.
Assay [2] deals with T1, Nociceptin receptor. The assay is described as follows: Agonist activity at NOP (unknown origin) expressed in HEK293 cell membranes co-expressing Gbeta1-RGFP protein assessed as induction of G protein activation incubated for 15 mins by BRET assay. Format: cell-based. In short, it runs like this:
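Membranes (3 μg protein) from HEK293 cells stably co-expressing NOP-RLuc and Gβ1-RGFP, in DPBS. Coelenterazine 5 μM final; ligands in PBS–BSA 0.01%. BRET ratio (RGFP 510 nm / RLuc 460 nm) read 15 min after agonist, room temperature. Values are vehicle-subtracted stimulated BRET ratio. Mean of five experiments in duplicate.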

In assay [3] the target is T1, Nociceptin receptor. The assay is described as follows: Bias factor, selectivity for agonist activity at NOP (unknown origin) expressed in HEK293 cell membranes co-expressing beta-arrestin2-RGFP protein assessed as induction of beta-arrestin2 activation to agonist activity at NOP (unknown origin) expressed in HEK293 cell membranes co-expressing Gbeta1-RGFP protein assessed as induction of G protein activation. The class given is cell-based. An outline of the steps:
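Concentration–response curves in the NOP G protein and β-arrestin 2 BRET assays were fitted to the Black–Leff operational model. Mean of at least five experiments with 95% confidence limits.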

Starred links: 1 amine or outer side, 2 acyl side, 3 side chain; linkers in the order of their positions; H or OH if unused. Positions of bridges follow the written chain, without caps; N, C: chain ends. Non-standard residues stand in square brackets, D forms with d. Residues, ends and D or L forms follow the SMILES beside them. Chains are numbered I, II in the order given. *: point of attachment. X1 = CCCCCCCCCCCCCCCC(=O)NCCCN1C(=O)CC(*)C1=O; X2 = O=C1CC([*:1])C(=O)N1CCCC(=O)[*:2]; Ac5c = NC1(C(=O)O)CCCC1; Ac3c = NC1(C(=O)O)CC1; Aib = CC(C)(N)C(=O)O

T1 sequence (P41146 whole entry): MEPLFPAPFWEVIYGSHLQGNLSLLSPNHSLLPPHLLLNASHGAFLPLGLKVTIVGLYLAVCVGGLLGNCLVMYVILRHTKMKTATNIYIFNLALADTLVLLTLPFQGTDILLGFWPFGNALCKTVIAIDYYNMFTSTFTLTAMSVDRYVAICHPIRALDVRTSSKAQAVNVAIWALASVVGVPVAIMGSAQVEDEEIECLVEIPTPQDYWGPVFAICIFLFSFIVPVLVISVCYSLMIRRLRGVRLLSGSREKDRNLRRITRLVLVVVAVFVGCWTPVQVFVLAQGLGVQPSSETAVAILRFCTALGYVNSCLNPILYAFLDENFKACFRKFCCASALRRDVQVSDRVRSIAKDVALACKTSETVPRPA

Usually EC50 stands for the concentration at which the effect is half-maximal. Consider `C[C@H](NC(=O)CNC(=O)[C@@H](NC(=O)[C@H](Cc1ccccc1)NC(=O)CNC(=O)CNC(=O)[C@@H](N)Cc1ccccc1)[C@@H](C)O)C(=O)N[C@@H](CCCNC(=N)N)C(=O)N[C@@H](CCCCN)C(=O)N[C@@H](CO)C(=O)N[C@@H](C)C(=O)N[C@@H](CCCNC(=N)N)C(=O)N[C@@H](CCCCN)C(=O)N[C@@H](CSC1CC(=O)N(CCCC(=O)N[C@@H](CCCCN)C(=O)N[C@@H](CCCCN)C(=O)N[C@@H](CCCCN)C(=O)N[C@@H](CCCCN)C(=O)N[C@@H](CCCCN)C(=O)N[C@@H](CCCCN)C(N)=O)C1=O)C(N)=O` (stereo not given in full), for which the half-maximal effective concentration (EC50) at Nociceptin receptor [1] was 6.03 nM; at Nociceptin receptor [2], 0.0871 nM. For the same compound, the Selectivity Index at Nociceptin receptor [3] was determined as 0.83.
The corresponding values for `CCCCCCCCCCCCCCCC(=O)NCCCN1C(=O)CC(SC[C@H](NC(=O)[C@H](CCCCN)NC(=O)[C@H](CCCNC(=N)N)NC(=O)[C@H](C)NC(=O)CNC(=O)[C@@H](NC(=O)[C@H](Cc2ccccc2)NC(=O)CNC(=O)CNC(=O)[C@@H](N)Cc2ccccc2)[C@@H](C)O)C(=O)N[C@@H](C)C(=O)N[C@@H](CCCNC(=N)N)C(=O)N[C@@H](CCCCN)C(N)=O)C1=O` (stereo not given in full) (H-FGGFTGARKC(X1)ARK-NH2) are 19.1 nM, 0.288 nM and 0.91.
Take `CCCCCCCCCCCCCCCC(=O)NCCCN1C(=O)CC(SC[C@H](NC(=O)[C@H](C)NC(=O)[C@H](CO)NC(=O)[C@H](CCCCN)NC(=O)[C@H](CCCNC(=N)N)NC(=O)[C@H](C)NC(=O)CNC(=O)[C@@H](NC(=O)[C@H](Cc2ccccc2)NC(=O)CNC(=O)CNC(=O)[C@@H](N)Cc2ccccc2)[C@@H](C)O)C(=O)N[C@@H](CCCCN)C(N)=O)C1=O` (stereo not given in full) (H-FGGFTGARKSAC(X1)K-NH2): the concentration giving a half-maximal response (EC50) is 22.4 nM at Nociceptin receptor [1] and 0.525 nM at Nociceptin receptor [2].
As for `CCCCCCCCCCCCCCCC(=O)NCCCN1C(=O)CC(SC[C@H](NC(=O)[C@H](CCCNC(=N)N)NC(=O)[C@H](C)NC(=O)[C@H](CO)NC(=O)[C@H](CCCCN)NC(=O)[C@H](CCCNC(=N)N)NC(=O)[C@H](C)NC(=O)CNC(=O)[C@@H](NC(=O)[C@H](Cc2ccccc2)NC(=O)CNC(=O)CNC(=O)[C@@H](N)Cc2ccccc2)[C@@H](C)O)C(N)=O)C1=O` (stereo not given in full) (H-FGGFTGARKSARC(X1)-NH2), the concentration giving a half-maximal response (EC50) at Nociceptin receptor [1] is 55 nM; at Nociceptin receptor [2] it was 1.26 nM. In addition, the Selectivity Index at Nociceptin receptor [3] stood at 0.7.
The corresponding values for `CCCCCCCCCCCCCCCC(=O)NCCCN1C(=O)CC(SC[C@H](NC(=O)[C@H](CO)NC(=O)[C@H](CCCCN)NC(=O)[C@H](CCCNC(=N)N)NC(=O)[C@H](C)NC(=O)CNC(=O)[C@@H](NC(=O)[C@H](Cc2ccccc2)NC(=O)CNC(=O)CNC(=O)[C@@H](N)Cc2ccccc2)[C@@H](C)O)C(=O)N[C@@H](CCCNC(=N)N)C(=O)N[C@@H](CCCCN)C(N)=O)C1=O` (stereo not given in full) (H-FGGFTGARKSC(X1)RK-NH2) are 34.7 nM, 0.437 nM and 1.11.
Take `C[C@H](NC(=O)CNC(=O)[C@@H](NC(=O)[C@H](Cc1ccccc1)NC(=O)CNC(=O)CNC(=O)[C@@H](N)Cc1ccccc1)[C@@H](C)O)C(=O)N[C@@H](CCCNC(=N)N)C(=O)N[C@@H](CCCCN)C(=O)N[C@@H](CO)C(=O)NC1(C(=O)N[C@@H](CCCNC(=N)N)C(=O)N[C@@H](CCCCN)C(N)=O)CCCC1` (H-FGGFTGARKS[Ac5c]RK-NH2): the Selectivity Index on Nociceptin receptor [3] worked out at 0.31.
Same read-out and setting: for `C[C@H](NC(=O)CNC(=O)[C@@H](NC(=O)[C@H](Cc1ccccc1)NC(=O)CNC(=O)CNC(=O)[C@@H](N)Cc1ccccc1)[C@@H](C)O)C(=O)N[C@@H](CCCNC(=N)N)C(=O)N[C@@H](CCCCN)C(=O)N[C@@H](CO)C(=O)NC(C)(C)C(=O)N[C@@H](CCCNC(=N)N)C(=O)N[C@@H](CCCCN)C(N)=O` (H-FGGFTGARKS[Aib]RK-NH2) the value was 0.29; for `C[C@H](NC(=O)[C@H](CO)NC(=O)[C@H](CCCCN)NC(=O)[C@H](CCCNC(=N)N)NC(=O)C1(NC(=O)CNC(=O)[C@@H](NC(=O)[C@H](Cc2ccccc2)NC(=O)CNC(=O)CNC(=O)[C@@H](N)Cc2ccccc2)[C@@H](C)O)CC1)C(=O)N[C@@H](CCCNC(=N)N)C(=O)N[C@@H](CCCCN)C(N)=O` (H-FGGFTG[Ac3c]RKSARK-NH2), 0.4; for `C[C@H](NC(=O)[C@H](CO)NC(=O)[C@H](CCCCN)NC(=O)[C@H](CCCNC(=N)N)NC(=O)C1(NC(=O)CNC(=O)[C@@H](NC(=O)[C@H](Cc2ccccc2)NC(=O)CNC(=O)CNC(=O)[C@@H](N)Cc2ccccc2)[C@@H](C)O)CCCC1)C(=O)N[C@@H](CCCNC(=N)N)C(=O)N[C@@H](CCCCN)C(N)=O` (H-FGGFTG[Ac5c]RKSARK-NH2), 0.08.
Turning to `C[C@H](NC(=O)CCCN1C(=O)CC(SC[C@H](NC(=O)[C@H](CCCCN)NC(=O)[C@H](CCCNC(=N)N)NC(=O)[C@H](C)NC(=O)[C@H](CO)NC(=O)[C@H](CCCCN)NC(=O)[C@H](CCCNC(=N)N)NC(=O)[C@H](C)NC(=O)CNC(=O)[C@@H](NC(=O)[C@H](Cc2ccccc2)NC(=O)CNC(=O)CNC(=O)[C@@H](N)Cc2ccccc2)[C@@H](C)O)C(N)=O)C1=O)C(=O)N[C@@H](CC(=O)O)C(=O)N[C@@H](C)C(=O)N[C@@H](CC(=O)O)C(=O)N[C@@H](C)C(=O)N[C@@H](CC(=O)O)C(=O)N[C@@H](C)C(=O)N[C@@H](CC(=O)O)C(=O)N[C@@H](C)C(=O)N[C@@H](CC(=O)O)C(=O)N[C@@H](C)C(=O)N[C@@H](CC(=O)O)C(N)=O` (stereo not given in full) (I: H-FGGFTGARKSARKC-NH2 / II: ADADADADADAD-NH2; linker I:14-II:N via X2), the EC50 on Nociceptin receptor [1] was 93.3 nM; on Nociceptin receptor [2], 24 nM. Besides, at Nociceptin receptor [3], the Selectivity Index amounted to 0.51.
The corresponding values for `C[C@H](NC(=O)CCCN1C(=O)CC(SC[C@H](NC(=O)[C@H](CCCCN)NC(=O)[C@H](CCCNC(=N)N)NC(=O)[C@H](C)NC(=O)[C@H](CO)NC(=O)[C@H](CCCCN)NC(=O)[C@H](CCCNC(=N)N)NC(=O)[C@H](C)NC(=O)CNC(=O)[C@@H](NC(=O)[C@H](Cc2ccccc2)NC(=O)CNC(=O)CNC(=O)[C@@H](N)Cc2ccccc2)[C@@H](C)O)C(N)=O)C1=O)C(=O)N[C@@H](Cc1cnc[nH]1)C(=O)N[C@@H](C)C(=O)N[C@@H](Cc1cnc[nH]1)C(=O)N[C@@H](C)C(=O)N[C@@H](Cc1cnc[nH]1)C(=O)N[C@@H](C)C(=O)N[C@@H](Cc1cnc[nH]1)C(=O)N[C@@H](C)C(=O)N[C@@H](Cc1cnc[nH]1)C(=O)N[C@@H](C)C(=O)N[C@@H](Cc1cnc[nH]1)C(N)=O` (stereo not given in full) (I: H-FGGFTGARKSARKC-NH2 / II: AHAHAHAHAHAH-NH2; linker I:14-II:N via X2) are 9.33 nM, 7.94 nM and -0.05.
The corresponding values for `C[C@H](NC(=O)CCCN1C(=O)CC(SC[C@H](NC(=O)[C@H](CCCCN)NC(=O)[C@H](CCCNC(=N)N)NC(=O)[C@H](C)NC(=O)[C@H](CO)NC(=O)[C@H](CCCCN)NC(=O)[C@H](CCCNC(=N)N)NC(=O)[C@H](C)NC(=O)CNC(=O)[C@@H](NC(=O)[C@H](Cc2ccccc2)NC(=O)CNC(=O)CNC(=O)[C@@H](N)Cc2ccccc2)[C@@H](C)O)C(N)=O)C1=O)C(=O)N[C@@H](CCCCN)C(=O)N[C@@H](C)C(=O)N[C@@H](CCCCN)C(=O)N[C@@H](C)C(=O)N[C@@H](CCCCN)C(=O)N[C@@H](C)C(=O)N[C@@H](CCCCN)C(=O)N[C@@H](C)C(=O)N[C@@H](CCCCN)C(=O)N[C@@H](C)C(=O)N[C@@H](CCCCN)C(N)=O` (stereo not given in full) (I: H-FGGFTGARKSARKC-NH2 / II: AKAKAKAKAKAK-NH2; linker I:14-II:N via X2) are 17.4 nM, 0.794 nM and 1.18.
For the compound `C[C@H](NC(=O)CNC(=O)[C@@H](NC(=O)[C@H](Cc1ccccc1)NC(=O)CNC(=O)CNC(=O)[C@@H](N)Cc1ccccc1)[C@@H](C)O)C(=O)N[C@@H](CCCNC(=N)N)C(=O)N[C@@H](CCCCN)C(=O)N[C@@H](CO)C(=O)N[C@@H](C)C(=O)N[C@@H](CCCNC(=N)N)C(=O)N[C@@H](CCCCN)C(=O)N[C@@H](CSC1CC(=O)N(CCCC(=O)NCC(=O)N[C@@H](CC(=O)O)C(=O)NCC(=O)N[C@@H](CC(=O)O)C(=O)NCC(=O)N[C@@H](CC(=O)O)C(=O)NCC(=O)N[C@@H](CC(=O)O)C(=O)NCC(=O)N[C@@H](CC(=O)O)C(=O)NCC(=O)N[C@@H](CC(=O)O)C(N)=O)C1=O)C(N)=O` (stereo not given in full) (I: H-FGGFTGARKSARKC-NH2 / II: GDGDGDGDGDGD-NH2; linker I:14-II:N via X2), the 50% effective concentration (EC50) was 49 nM on Nociceptin receptor [1] and 17.8 nM at Nociceptin receptor [2]. For the same compound, on Nociceptin receptor [3], the Selectivity Index was 0.81.
On to `C[C@H](NC(=O)CNC(=O)[C@@H](NC(=O)[C@H](Cc1ccccc1)NC(=O)CNC(=O)CNC(=O)[C@@H](N)Cc1ccccc1)[C@@H](C)O)C(=O)N[C@@H](CCCNC(=N)N)C(=O)N[C@@H](CCCCN)C(=O)N[C@@H](CO)C(=O)N[C@@H](C)C(=O)N[C@@H](CCCNC(=N)N)C(=O)N[C@@H](CCCCN)C(=O)N[C@@H](CSC1CC(=O)N(CCCC(=O)NCC(=O)N[C@@H](Cc2cnc[nH]2)C(=O)NCC(=O)N[C@@H](Cc2cnc[nH]2)C(=O)NCC(=O)N[C@@H](Cc2cnc[nH]2)C(=O)NCC(=O)N[C@@H](Cc2cnc[nH]2)C(=O)NCC(=O)N[C@@H](Cc2cnc[nH]2)C(=O)NCC(=O)N[C@@H](Cc2cnc[nH]2)C(N)=O)C1=O)C(N)=O` (stereo not given in full) (I: H-FGGFTGARKSARKC-NH2 / II: GHGHGHGHGHGH-NH2; linker I:14-II:N via X2), for which the 50% effective concentration (EC50) on Nociceptin receptor [1] is 12.6 nM; on Nociceptin receptor [2] it was 4.27 nM. The Selectivity Index on Nociceptin receptor [3] was 0.17.
Regarding H-FGGFNGARKSARK-NH2, the figures for the half-maximal effective concentration (EC50) on Nociceptin receptor [1] and on Nociceptin receptor [2] were 27.5 nM and 9.33 nM, respectively.

Values taken from ChEMBL document CHEMBL4665800, “Biased Agonism at Nociceptin/Orphanin FQ Receptors: A Structure Activity Study on N/OFQ(1-13)-NH” (J Med Chem, 2020).
